Measurements as given in ChEMBL document CHEMBL4813947, “New dual ATP-competitive inhibitors of bacterial DNA gyrase and topoisomerase IV active against ESKAPE pathogens” (Eur J Med Chem, 2021).
Converted amounts (≈) assume the structure as drawn.

Legend:
Staphylococcus aureus [1] = test: Antibacterial activity against Staphylococcus aureus ATCC 29213 assessed as inhibition of bacterial growth by CLSI protocol based broth microdilution assay; assay type: functional
[2] = Inhibition of Staphylococcus aureus topoisomerase assessed as reduction in relaxation of supercoiled pNO1 DNA measured after 30 mins by fluorescence assay
Outline: (§1)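 Enzyme run per an earlier-reported procedure; IC50 fitted from seven inhibitor concentrations, mean of three independent measurements.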

Klebsiella pneumoniae = test: Antibacterial activity against Klebsiella pneumoniae ATCC 10031 assessed as inhibition of bacterial growth by CLSI protocol based broth microdilution assay; assay type: functional
Acinetobacter baumannii = test: Antibacterial activity against Acinetobacter baumannii ATCC 17978 assessed as inhibition of bacterial growth by CLSI protocol based broth microdilution assay; assay type: functional
Enterococcus faecalis = test: Antibacterial activity against Enterococcus faecalis ATCC 29212 assessed as inhibition of bacterial growth by CLSI protocol based broth microdilution assay; assay type: functional
DNA gyrase [3] = target: DNA gyrase (Escherichia coli, UniProt P0AES4+P0AES6); test: Inhibition of Escherichia coli DNA gyrase assessed as reduction in supercoiling of relaxed pNO1 DNA measured after 30 mins by fluorescence assay
DNA gyrase [4] = target: DNA gyrase (Staphylococcus aureus, UniProt P0A0K8+P20831); test: Inhibition of Staphylococcus aureus DNA gyrase assessed reduction in supercoiling of relaxed pNO1 DNA measured after 30 mins by fluorescence assay
DNA gyrase (Staphylococcus aureus, UniProt P0A0K8+P20831), sequence (P0A0K8 whole entry): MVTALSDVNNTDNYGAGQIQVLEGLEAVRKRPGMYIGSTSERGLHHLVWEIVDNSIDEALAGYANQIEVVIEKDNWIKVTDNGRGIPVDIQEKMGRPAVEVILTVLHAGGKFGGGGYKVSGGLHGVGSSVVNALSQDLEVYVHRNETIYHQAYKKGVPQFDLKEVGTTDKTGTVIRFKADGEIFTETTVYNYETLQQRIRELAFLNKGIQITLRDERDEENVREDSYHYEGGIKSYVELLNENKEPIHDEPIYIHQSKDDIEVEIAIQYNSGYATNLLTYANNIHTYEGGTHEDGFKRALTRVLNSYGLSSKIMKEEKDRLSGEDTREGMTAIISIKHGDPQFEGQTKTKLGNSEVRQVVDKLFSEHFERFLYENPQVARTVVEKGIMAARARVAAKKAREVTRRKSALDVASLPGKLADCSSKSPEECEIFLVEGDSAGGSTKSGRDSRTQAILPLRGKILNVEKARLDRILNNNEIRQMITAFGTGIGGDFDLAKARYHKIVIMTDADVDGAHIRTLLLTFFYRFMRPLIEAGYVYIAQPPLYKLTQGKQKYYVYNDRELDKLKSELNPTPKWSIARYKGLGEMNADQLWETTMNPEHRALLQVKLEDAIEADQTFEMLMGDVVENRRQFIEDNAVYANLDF
DNA gyrase (Staphylococcus aureus, UniProt P0A0K8+P20831), sequence (P20831 whole entry): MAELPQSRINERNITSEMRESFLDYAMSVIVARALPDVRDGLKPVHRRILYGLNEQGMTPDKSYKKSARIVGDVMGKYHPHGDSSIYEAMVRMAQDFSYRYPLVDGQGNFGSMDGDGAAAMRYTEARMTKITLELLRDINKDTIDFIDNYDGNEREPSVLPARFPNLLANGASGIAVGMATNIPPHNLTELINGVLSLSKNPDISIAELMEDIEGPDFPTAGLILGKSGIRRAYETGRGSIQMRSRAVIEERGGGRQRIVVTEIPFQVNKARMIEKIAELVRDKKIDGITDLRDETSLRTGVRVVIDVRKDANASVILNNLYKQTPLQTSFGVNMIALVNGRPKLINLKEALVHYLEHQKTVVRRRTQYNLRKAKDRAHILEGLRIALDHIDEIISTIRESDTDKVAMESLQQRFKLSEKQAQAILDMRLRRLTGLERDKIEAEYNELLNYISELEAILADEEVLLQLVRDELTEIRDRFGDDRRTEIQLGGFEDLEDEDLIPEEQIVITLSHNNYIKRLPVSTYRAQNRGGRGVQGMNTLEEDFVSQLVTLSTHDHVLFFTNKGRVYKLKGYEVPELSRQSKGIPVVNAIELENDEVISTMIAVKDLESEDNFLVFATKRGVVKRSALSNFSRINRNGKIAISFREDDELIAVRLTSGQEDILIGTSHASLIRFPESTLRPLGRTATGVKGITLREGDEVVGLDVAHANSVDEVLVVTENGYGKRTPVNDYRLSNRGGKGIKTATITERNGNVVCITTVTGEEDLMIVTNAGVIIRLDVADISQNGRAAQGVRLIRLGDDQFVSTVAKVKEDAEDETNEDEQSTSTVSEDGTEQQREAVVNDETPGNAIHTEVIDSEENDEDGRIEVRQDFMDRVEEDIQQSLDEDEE

[5] = Inhibition of Escherichia coli topoisomerase assessed as reduction in relaxation of supercoiled pNO1 DNA measured after 30 mins by fluorescence assay; outline: as §1
Pseudomonas aeruginosa = test: Antibacterial activity against Pseudomonas aeruginosa ATCC 27853 assessed as inhibition of bacterial growth by CLSI protocol based broth microdilution assay; assay type: functional
Escherichia coli = test: Antibacterial activity against Escherichia coli ATCC 25922 assessed as inhibition of bacterial growth by CLSI protocol based broth microdilution assay; assay type: functional
Staphylococcus aureus [6] = test: Antibacterial activity against methicillin-resistant Staphylococcus aureus ATCC 43300 assessed as inhibition of bacterial growth by CLSI protocol based broth microdilution assay; assay type: functional
Outline: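 Minimum inhibitory concentration by standard serial broth microdilution following CLSI guidelines. Medium was MHBII broth (22 g/L powder: beef extract, casein acid hydrolysate, starch), with MHBII agar (14 g agar per L broth). Where noted, assayed without and with efflux pump substrate phenylalanine-arginine β-naphthylamide (PAβN).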

Structure (SMILES)	MIC (Staphylococcus aureus [1]) [µg/mL]	IC50 [2] [nM]	MIC (Klebsiella pneumoniae) [µg/mL]	MIC (Acinetobacter baumannii) [µg/mL]	MIC (Enterococcus faecalis) [µg/mL]	IC50 (DNA gyrase [3]) [nM]	IC50 (DNA gyrase [4]) [nM]	IC50 [5] [nM]	MIC (Pseudomonas aeruginosa) [µg/mL]	MIC (Escherichia coli) [µg/mL]	MIC (Staphylococcus aureus [6]) [µg/mL]
COc1cc(C(=O)O)cc2sc(NC(=O)c3[nH]c(C)c(Cl)c3Cl)nc12	2 (≈ 5 µM)	390	2 (≈ 5 µM)	16 (≈ 40 µM)	0.25 (≈ 0.625 µM)	< 10	44	160	64 (≈ 160 µM)	64 (≈ 160 µM)	0.5 (≈ 1.25 µM)
Cc1[nH]c(C(=O)Nc2nc3ccc(C(=O)NO)cc3s2)c(Cl)c1Cl	64 (≈ 166 µM)	> 1000	> 64	> 64	0.5 (≈ 1.3 µM)		720	> 1000	> 64	> 64	32 (≈ 83.1 µM)
Cc1[nH]c(C(=O)Nc2nc3ccc(C(=O)NCCC(=O)O)cc3s2)c(Cl)c1Cl	32 (≈ 72.5 µM)	40	8 (≈ 18.1 µM)	> 64	2 (≈ 4.53 µM)	< 10	71	210	> 64	> 64	8 (≈ 18.1 µM)
Cc1[nH]c(C(=O)N(c2nc3ccc(C(=O)O)cc3s2)C2CC2)c(Cl)c1Cl	2 (≈ 4.87 µM)	> 1000	64 (≈ 156 µM)	> 64	0.25 (≈ 0.609 µM)		> 1000	> 1000	> 64	> 64	2 (≈ 4.87 µM)
Cc1[nH]c(C(=O)Nc2nc3c(OCc4cccc(C(=O)O)c4)cc(C(=O)O)cc3s2)c(Cl)c1Cl		13				< 10	< 10	170			
Cc1[nH]c(C(=O)Nc2nc3c(OCc4ccccc4)cc(C(=O)O)cc3s2)c(Cl)c1Cl	0.5 (≈ 1.05 µM)	68	1 (≈ 2.1 µM)	2 (≈ 4.2 µM)	< 0.0212				2 (≈ 4.2 µM)	16 (≈ 33.6 µM)	0.0625 (≈ 0.131 µM)
Cc1[nH]c(C(=O)Nc2nc3ccc(C(=O)O)cc3s2)c(Cl)c1Br	0.125 (≈ 0.301 µM)	61	2 (≈ 4.82 µM)	4 (≈ 9.65 µM)	0.0625 (≈ 0.151 µM)	< 10	24	220	8 (≈ 19.3 µM)	> 64	2 (≈ 4.82 µM)
O=C(O)c1ccc2nc(NC(=O)c3cc(Cl)c(Cl)[nH]3)sc2c1		> 1000					500	280			
Cc1[nH]c(C(=O)Nc2nc3ccc(C(N)=O)cc3s2)c(Cl)c1Cl		320					59	490			
Cc1[nH]c(C(=O)Nc2nc3c(OCc4ccccc4)cc(-c4nnn[nH]4)cc3s2)c(Cl)c1Cl	4 (≈ 7.99 µM)	89	> 64	> 64	0.125 (≈ 0.25 µM)		26		> 64	> 64	4 (≈ 7.99 µM)
Cc1[nH]c(C(=O)Nc2nc3ccc(C#N)cc3s2)c(Cl)c1Cl		> 1000				> 1000	> 1000	> 1000			
Cc1[nH]c(C(=O)Nc2nc3c(OCc4cccs4)cc(C(=O)O)cc3s2)c(Cl)c1Cl	0.0625 (≈ 0.13 µM)	88	4 (≈ 8.29 µM)	1 (≈ 2.07 µM)	0.0163 (≈ 0.0338 µM)	< 10	< 10	300	4 (≈ 8.29 µM)	8 (≈ 16.6 µM)	0.5 (≈ 1.04 µM)
Cc1[nH]c(C(=O)Nc2nc3cc(O)c(C(=O)O)cc3s2)c(Cl)c1Cl	16 (≈ 41.4 µM)	46	8 (≈ 20.7 µM)	> 64	1 (≈ 2.59 µM)	< 10	61	95	> 64	> 64	4 (≈ 10.4 µM)
Cc1[nH]c(C(=O)Nc2nc3c(OCCN4CCOCC4)cc(C(=O)NCC#N)cc3s2)c(Cl)c1Cl		520				< 10	100	> 1000			
Cc1[nH]c(C(=O)Nc2nc3c(OCc4ccccc4)cc(C(=O)NCC#N)cc3s2)c(Cl)c1Cl	4 (≈ 7.78 µM)	> 1000	> 64	> 64	16 (≈ 31.1 µM)	< 10	180	> 1000	> 64	> 64	4 (≈ 7.78 µM)
Cc1[nH]c(C(=O)N(c2nc3ccc(C(=O)O)cc3s2)C(C)C)c(Cl)c1Cl		> 1000					> 1000	> 1000			
Cc1[nH]c(C(=O)Nc2nc3ccc(C(=O)NCC#N)cc3s2)c(Cl)c1Cl		> 1000					310	> 1000			
